Results taken from ChEMBL document CHEMBL1135883, “A comprehensive study of the active site residues of DT-diaphorase: rational design of benzimidazolediones as DT-diaphorase substrates” (J Med Chem, 2002).

How the values were obtained:
[1] = target: NAD(P)H dehydrogenase [quinone] 1 (Homo sapiens) (UniProt P15559); experiment: Evaluated for the kinetic parameter (Kcat) using recombinant DT-Diaphorase, value calculated from Lineweaver-Burke plot
How it was run: (§1)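 Recombinant human DT-diaphorase (1.4 × 10^-9 M final) with NADH (0.3 mM final) and quinone substrate (1.3 × 10^-6 to 6.7 × 10^-5 M final; 4.0 mM DMSO stock) in 0.05 M Tris pH 7.4. Anaerobic Thunberg cuvettes, argon-purged 20 min, 30 °C. Initial rates from 336 nm absorbance over 10 min. Δε from absorbance before and after complete reduction. kcat and Km from Lineweaver–Burke plot.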

[2] = target: NAD(P)H dehydrogenase [quinone] 1 (Homo sapiens) (UniProt P15559); experiment: Ratio Kcat/Km provides the apparent second-order rate constant of the enzymatic transformation of DT-Diaphorase; how it was run: as §1
[3] = target: NAD(P)H dehydrogenase [quinone] 1 (Homo sapiens) (UniProt P15559); experiment: The ratio Kcat/Km provides the apparent second-order rate constant of the enzymatic transformation DT-Diaphorase; how it was run: as §1

Chain of NAD(P)H dehydrogenase [quinone] 1 (Homo sapiens) (P15559 whole entry): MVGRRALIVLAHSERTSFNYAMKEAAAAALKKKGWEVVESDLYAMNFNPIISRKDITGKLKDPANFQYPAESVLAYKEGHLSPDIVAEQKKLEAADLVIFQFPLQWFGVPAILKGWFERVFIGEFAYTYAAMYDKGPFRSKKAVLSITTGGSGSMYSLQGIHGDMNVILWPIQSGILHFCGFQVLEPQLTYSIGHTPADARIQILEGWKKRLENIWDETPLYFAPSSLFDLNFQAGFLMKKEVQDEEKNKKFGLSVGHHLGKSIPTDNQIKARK

CC1=C(N2CC2)C(=O)c2nc3n(c2C1=O)CCC[C@H]3N
k cat [1]: 4.92 s⁻¹ | k cat/Km [2]: 106000 M⁻¹ s⁻¹

CC(=O)NC1=C(C)C(=O)c2c(nc3n2CC[C@@H]3OC(C)=O)C1=O
k cat [1]: 3.85 s⁻¹ | k cat/Km [2]: 472000 M⁻¹ s⁻¹

CC1=C(N2CC2)C(=O)c2nc3n(c2C1=O)CC[C@H]3NC(N)=O
k cat [1]: 2.7 s⁻¹ | k cat/Km [2]: 890000 M⁻¹ s⁻¹

COCC(=O)O[C@@H]1CCn2c1nc1c2C(=O)C(C)=C(NC(C)=O)C1=O
k cat [1]: 4.84 s⁻¹ | k cat/Km [3]: 40000 M⁻¹ s⁻¹

CC(=O)N[C@H]1CCn2c1nc1c2C(=O)C(C)=C(N2CC2)C1=O
k cat [1]: 1.87 s⁻¹ | k cat/Km [2]: 520000 M⁻¹ s⁻¹

CC(=O)N[C@@H]1CCn2c1nc1c2C(=O)C(C)=C(N2CC2)C1=O
k cat [1]: 1.47 s⁻¹ | k cat/Km [3]: 920000 M⁻¹ s⁻¹

CC1=C(N2CC2)C(=O)c2nc3n(c2C1=O)CCC[C@@H]3N
k cat [1]: 2.97 s⁻¹ | k cat/Km [3]: 188000 M⁻¹ s⁻¹

CC1=C(N2CC2)C(=O)c2nc3n(c2C1=O)CC[C@@H]3NC(N)=O
k cat [1]: 2.4 s⁻¹ | k cat/Km [3]: 1.2e+06 M⁻¹ s⁻¹

CC1=C(N2CC2)C(=O)c2nc3n(c2C1=O)CC[C@@H]3NC(=O)N(C)C
k cat [1]: 3.96 s⁻¹ | k cat/Km [2]: 940000 M⁻¹ s⁻¹

CC1=C(N2CC2)C(=O)c2nc3n(c2C1=O)CC[C@H]3N
k cat [1]: 3.26 s⁻¹ | k cat/Km [2]: 640000 M⁻¹ s⁻¹

CC1=C(N2CC2)C(=O)c2nc3n(c2C1=O)CC[C@@H]3N
k cat [1]: 2.64 s⁻¹ | k cat/Km [2]: 1.39e+06 M⁻¹ s⁻¹

CC(=O)NC1=C(C)C(=O)c2c(nc3n2CC[C@H]3OC(C)=O)C1=O
k cat [1]: 3.81 s⁻¹ | k cat/Km [2]: 154000 M⁻¹ s⁻¹

COCC(=O)O[C@H]1CCn2c1nc1c2C(=O)C(C)=C(NC(C)=O)C1=O
k cat [1]: 1.74 s⁻¹ | k cat/Km [2]: 69000 M⁻¹ s⁻¹

O=C1c2nc3n(c2C(=O)c2c1nc1n2CCC1)CCC3
k cat [1]: 3.81 s⁻¹ | k cat/Km [3]: 118000 M⁻¹ s⁻¹

O=C1c2nc3n(c2C(=O)c2c1nc1n2CCCC1)CCCC3
k cat [1]: 3.74 s⁻¹ | k cat/Km [2]: 1.45e+06 M⁻¹ s⁻¹

CC1=C(N2CC2)C(=O)c2nc3n(c2C1=O)CC[C@H]3NC(=O)N(C)C
k cat [1]: 9.56 s⁻¹ | k cat/Km [2]: 2.13e+06 M⁻¹ s⁻¹
